Reference: ChEMBL document CHEMBL4311940, “Design, Synthesis, and Biological Evaluation of 4-Methyl Quinazoline Derivatives as Anticancer Agents Simultaneously Targeting Phosphoinositide 3-Kinases and Histone Deacetylases” (J Med Chem, 2019)
The source made the active and inactive calls. The rule behind the calls is not given here.

Key:
[1] = Toxicity in po dosed ICR mouse assessed as maximum tolerated dose; type: organism-based; conditions: in vivo
Summary of the method: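 Male ICR mice, 6−8 weeks old, given one dose; vehicle 0.5% cmc with Tween 80 for oral dosing, saline for intraperitoneal dosing. Clinical signs observed and body weights recorded for 7 consecutive days after dosing to set the maximum tolerated dose.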

[2] = molecular target: PI3-kinase p110-delta/p85-alpha (Homo sapiens, UniProt O00329); assay: Inhibition of recombinant human His-tagged PIK3CD/PIK3R1 expressed in baculovirus expression system using PIP2 as substrate incubated for 1 hr by ADP-glo assay
Chain of PI3-kinase p110-delta/p85-alpha (P27986 whole entry): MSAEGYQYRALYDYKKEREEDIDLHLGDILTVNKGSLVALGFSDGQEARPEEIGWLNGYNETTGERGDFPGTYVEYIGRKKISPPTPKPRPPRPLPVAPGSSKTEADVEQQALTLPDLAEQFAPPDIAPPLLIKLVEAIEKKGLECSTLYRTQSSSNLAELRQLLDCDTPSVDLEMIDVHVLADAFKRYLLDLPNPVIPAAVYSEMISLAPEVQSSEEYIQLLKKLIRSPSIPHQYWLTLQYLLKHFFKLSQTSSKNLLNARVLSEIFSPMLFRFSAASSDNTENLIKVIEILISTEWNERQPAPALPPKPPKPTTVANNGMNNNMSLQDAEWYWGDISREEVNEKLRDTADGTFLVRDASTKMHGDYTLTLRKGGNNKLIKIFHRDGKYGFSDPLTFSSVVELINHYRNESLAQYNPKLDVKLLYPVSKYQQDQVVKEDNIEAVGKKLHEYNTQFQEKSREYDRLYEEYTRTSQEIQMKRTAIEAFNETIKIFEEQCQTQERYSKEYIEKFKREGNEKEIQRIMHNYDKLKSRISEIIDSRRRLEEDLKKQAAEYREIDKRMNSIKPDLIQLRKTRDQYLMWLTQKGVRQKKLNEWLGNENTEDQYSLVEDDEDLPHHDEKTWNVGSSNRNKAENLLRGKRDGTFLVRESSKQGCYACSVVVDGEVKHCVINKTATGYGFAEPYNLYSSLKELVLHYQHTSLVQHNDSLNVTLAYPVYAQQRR
Chain of PI3-kinase p110-delta/p85-alpha (O00329 whole entry): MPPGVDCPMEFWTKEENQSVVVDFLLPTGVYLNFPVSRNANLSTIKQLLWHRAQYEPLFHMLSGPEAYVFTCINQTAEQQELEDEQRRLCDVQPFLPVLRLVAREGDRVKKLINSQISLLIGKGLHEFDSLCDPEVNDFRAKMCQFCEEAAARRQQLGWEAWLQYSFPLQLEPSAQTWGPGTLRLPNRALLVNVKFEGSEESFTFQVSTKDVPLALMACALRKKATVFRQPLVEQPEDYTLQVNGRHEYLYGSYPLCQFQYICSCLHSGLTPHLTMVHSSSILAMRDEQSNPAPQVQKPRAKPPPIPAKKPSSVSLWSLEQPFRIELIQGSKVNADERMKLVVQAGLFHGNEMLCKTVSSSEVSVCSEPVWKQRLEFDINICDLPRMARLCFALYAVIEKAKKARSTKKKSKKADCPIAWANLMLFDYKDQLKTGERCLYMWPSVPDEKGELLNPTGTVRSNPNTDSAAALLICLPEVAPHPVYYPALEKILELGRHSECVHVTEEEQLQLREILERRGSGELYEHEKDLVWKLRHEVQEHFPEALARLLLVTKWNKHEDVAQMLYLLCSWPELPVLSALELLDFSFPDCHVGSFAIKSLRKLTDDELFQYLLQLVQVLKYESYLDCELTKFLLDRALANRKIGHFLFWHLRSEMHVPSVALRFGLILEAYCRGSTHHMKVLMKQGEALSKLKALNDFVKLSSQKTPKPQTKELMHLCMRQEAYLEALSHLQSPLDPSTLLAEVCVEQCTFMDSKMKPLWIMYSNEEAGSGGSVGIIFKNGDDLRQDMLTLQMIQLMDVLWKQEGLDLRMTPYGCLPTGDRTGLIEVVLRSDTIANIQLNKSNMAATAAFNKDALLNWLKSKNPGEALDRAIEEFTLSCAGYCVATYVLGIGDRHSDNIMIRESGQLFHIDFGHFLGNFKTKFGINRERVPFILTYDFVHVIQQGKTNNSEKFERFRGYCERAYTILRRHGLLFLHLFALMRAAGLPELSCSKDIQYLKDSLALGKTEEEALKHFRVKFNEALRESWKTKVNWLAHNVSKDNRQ

Homo sapiens [3] = species on record: Homo sapiens; assay: Selectivity ratio, ratio of IC50 for recombinant human His-tagged PIK3CG expressed in baculovirus expression system to recombinant human His-tagged PIK3CD/PIK3R1 expressed in baculovirus expression system
Homo sapiens [4] = species on record: Homo sapiens; assay: Selectivity ratio, ratio of IC50 for recombinant human N-terminal FLAG-tagged mTOR (1362 to end amino acids) to IC50 for recombinant human His-tagged PIK3CD/PIK3R1 expressed in baculovirus expression system
[5] = molecular target: Histone deacetylase (Homo sapiens) (UniProt Q13547+O15379+Q9UBN7+Q92769+Q9UQL6+Q8WUI4+Q9BY41+Q96DB2+P56524+Q9UKV0+Q969S8); assay: Inhibition of HDAC in human HCT116 cells assessed as increase in acetylated p53 levels after 16 hrs by Western blot analysis; type: cell-based
Summary of the method: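 HCT116 cells lysed in RIPA after washes in cold PBS. 40 μg protein run on 10−12% SDS-PAGE and transferred to nitrocellulose. Membrane blocked in 5% milk/TBST for 0.5 h, primary antibodies 1:1000 overnight at 4 °C, secondary 1:1000 for 1 h, ECL detection.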

Homo sapiens [6] = species on record: Homo sapiens; assay: Inhibition of HDAC/PI3K in human HCT116 cells assessed as increase in cleaved caspase-3 level at 0.02 to 0.5 uM after 16 hrs by Western blot analysis; type: cell-based
Summary of the method: (§1)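 Immunoblot of HCT116 lysates (RIPA). 40 μg protein per lane on 10−12% SDS-PAGE, transferred to nitrocellulose, blocked 0.5 h in 5% milk/TBST. Primary antibodies 1:1000 overnight at 4 °C, secondary 1:1000 for 1 h, bands visualized by enhanced ECL.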

Homo sapiens [7] = species on record: Homo sapiens; assay: Inhibition of HDAC/PI3K in human HCT116 cells assessed as increase in cleaved PARP level at 0.02 to 0.5 uM after 16 hrs by Western blot analysis; type: cell-based; summary of the method: as §1
[8] = Mutagenicity in Salmonella typhimurium TA1535 at 5 to 500 ug/plate in absence of s9 mix by Ames test; type: toxicity; conditions: salmonella enterica subsp. enterica serovar typhimurium
Summary of the method: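 Plate incorporation method at 5, 50 and 500 μg/plate, with and without S9 activation. At least three plates per dose, incubated 72 h at 37 °C, revertants counted. Mean revertants compared with vehicle and positive controls.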

[9] = Selectivity index, ratio of IC50 for human PBMC cells to IC50 for human HCT116 cells; type: toxicity; conditions: PBMC cells and HCT116 cells, read-out: Ratio IC50
Summary of the method: (§2)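 Ratio of IC50s from the MTT assay: PBMC or LO2 cells versus HCT116. Cells seeded at 2000/well, attached overnight at 37 °C, treated 96 h, MTT 4 h, formazan dissolved in DMSO, A570.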

[10] = Selectivity index, ratio of IC50 for human LO2 cells to IC50 for human HCT116 cells; type: toxicity; conditions: LO2 cells and HCT116 cells, read-out: Ratio IC50; summary of the method: as §2
[11] = molecular target: Dual specificity tyrosine-phosphorylation-regulated kinase 1B (Homo sapiens) (UniProt Q9Y463); assay: Binding affinity to wild-type human full length DYRK1B (M1 to S629 residues) expressed in bacterial expression system assessed as residual binding level at 1 uM by Kinomescan method relative to control
Chain of Dual specificity tyrosine-phosphorylation-regulated kinase 1B (Homo sapiens) (Q9Y463 whole entry, looked up, the tested form may be a part): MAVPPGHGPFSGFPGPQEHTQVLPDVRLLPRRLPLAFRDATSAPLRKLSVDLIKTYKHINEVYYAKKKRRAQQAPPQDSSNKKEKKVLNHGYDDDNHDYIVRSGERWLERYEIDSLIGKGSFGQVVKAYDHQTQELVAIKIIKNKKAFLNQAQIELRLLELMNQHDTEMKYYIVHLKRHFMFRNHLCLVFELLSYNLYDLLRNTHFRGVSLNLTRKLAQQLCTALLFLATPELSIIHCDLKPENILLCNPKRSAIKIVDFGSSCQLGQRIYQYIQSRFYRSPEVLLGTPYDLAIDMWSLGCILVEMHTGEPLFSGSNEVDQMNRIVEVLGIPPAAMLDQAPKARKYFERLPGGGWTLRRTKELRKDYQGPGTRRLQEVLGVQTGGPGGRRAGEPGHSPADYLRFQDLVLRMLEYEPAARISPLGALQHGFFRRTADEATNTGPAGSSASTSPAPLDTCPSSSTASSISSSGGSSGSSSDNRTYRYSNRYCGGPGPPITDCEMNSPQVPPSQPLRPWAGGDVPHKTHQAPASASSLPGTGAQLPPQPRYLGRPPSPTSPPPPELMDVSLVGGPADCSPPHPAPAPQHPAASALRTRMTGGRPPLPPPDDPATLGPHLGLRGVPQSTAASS
Summary of the method: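 Kinomescan binding screen at 1 μM across 97 kinases.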

Homo sapiens [12] = species on record: Homo sapiens; assay: Inhibition of HDAC/PI3K in human HCT116 cells assessed as increase in cleaved caspase-3 level at 0.5 to 5 uM after 16 hrs by Western blot analysis; type: cell-based; summary of the method: as §1
Homo sapiens [13] = species on record: Homo sapiens; assay: Inhibition of HDAC/PI3K in human HCT116 cells assessed as increase in cleaved PARP level at 0.5 to 5 uM after 16 hrs by Western blot analysis; type: cell-based; summary of the method: as §1
[14] = Half life in mouse plasma at 0.02 mM by LC/MS analysis; type: ADME, cell-free
Summary of the method: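 Spiking solution of 0.02 mM compound, 0.05 mM sodium phosphate, 0.5% BSA prewarmed 5 min at 37 °C, mixed with prewarmed mouse plasma; quenched with acetonitrile at time points; LC/MS; T1/2 = 0.693/K from ln(concentration) vs time.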

HCT-116 [15] = assay: Antitumor activity against human HCT116 cells xenografted in athymic nude BALB/c mouse assessed as tumor growth inhibition at 150 mpk, po measured 2 times every week relative to control; type: functional; conditions: HCT-116, po, read-out: TGI
Summary of the method: (§3)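 Female BALB/c-nu/nu mice, 6–8 weeks, given 2 × 10^6 HCT116 cells in 0.2 mL saline s.c. right flank; randomized at 100–200 mm3. Daily oral dosing in 0.5% cmc with Tween 80; vehicle controls.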

HCT-116 [16] = assay: Antitumor activity against human HCT116 cells xenografted in po dosed athymic nude BALB/c mouse assessed as tumor growth inhibition measured 2 times every week; type: functional, organism-based; summary of the method: as §3
[17] = Drug level in tumor of human HCT116 cells xenografted in athymic nude BALB/c mouse at 150 mpk, po by LC/MS/MS analysis; type: ADME, organism-based, Neoplasm; conditions: in vivo, 150 mg/kg
Summary of the method: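 HCT116 xenografted nude mice given daily oral doses; tumor tissue sampled 1 h after final dose and compound level measured (ng/g).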

Mus musculus = assay: In vivo inhibition of PI3K in tumor of human HCT116 cells xenografted in athymic nude BALB/c mouse assessed as reduction in phosphorylated AKT expression at S473 residue by DAB staining based immunohistochemistry method; type: functional, organism-based
Summary of the method: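 HCT116 xenograft tumors from treated and vehicle mice stained immunohistochemically for Ki67, acetyl-H3 and p-AKT(S473) (200×); integrated optical density quantified; mean ± SEM, n = 5−7, one-way ANOVA versus vehicle.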

[18] = Drug level in BALB/c mouse plasma xenografted with human HGC27 cells at 100 mg/kg, po measured 0.5 hrs post last dose; type: ADME, organism-based
Summary of the method: (§4)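 HGC-27 xenografted nude mice dosed po (0.5% cmc/Tween 80) or ip (saline); at end of treatment, 0.5 h after final dose, plasma and tumor tissue collected and compound concentration measured (ng/mL plasma, ng/g tumor).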

[19] = Drug level in BALB/c mouse plasma xenografted with human HGC27 cells at 200 mg/kg, po measured 0.5 hrs post last dose; type: ADME, organism-based; summary of the method: as §4
[20] = Drug level in BALB/c mouse plasma xenografted with human HGC27 cells at 30 mg/kg, ip measured 0.5 hrs post last dose; type: ADME, organism-based; summary of the method: as §4
[21] = Drug level in tumor of human HGC27 cells xenografted in BALB/c mouse at 100 mg/kg, po measured 0.5 hrs post last dose; type: ADME, organism-based, Neoplasm; conditions: read-out: Drug uptake; summary of the method: as §4
[22] = Drug level in tumor of human HGC27 cells xenografted in BALB/c mouse at 200 mg/kg, po measured 0.5 hrs post last dose; type: ADME, organism-based, Neoplasm; conditions: read-out: Drug uptake; summary of the method: as §4
[23] = Drug level in tumor of human HGC27 cells xenografted in BALB/c mouse at 30 mg/kg, ip measured 0.5 hrs post last dose; type: ADME, organism-based, Neoplasm; conditions: read-out: Drug uptake; summary of the method: as §4

COc1ccc(-c2cc(OCCN(C)c3ncc(C(=O)NO)cn3)c3ncnc(C)c3c2)cn1
MTD [1]: > 2000 mg/kg | IC50 [2]: 29 nM | Ratio IC50 (Homo sapiens [3]): > 5 | Ratio IC50 (Homo sapiens [4]): > 27 | inhibition [5]: Dose-dependent effect | inhibition (Homo sapiens [6]): Active | inhibition (Homo sapiens [7]): Active | Activity [8]: Non-Toxic | selectivity ratio [9]: 8240 | selectivity ratio [10]: 1430

COc1ncc(-c2cc(OCCCCCCC(=O)NO)c3ncnc(C)c3c2)cc1F
MTD [1]: > 2000 mg/kg | Activity [11]: 29% | inhibition (Homo sapiens [12]): Active | inhibition (Homo sapiens [13]): Active | half-life at 20 µM [14]: 1.2 h | inhibition in vivo at 150 mg/kg (HCT-116 [15]): 45.8% | Activity (HCT-116 [16]): Dose-dependent effect | Drug uptake [17]: 74.8 ng/g | inhibition (Mus musculus): Dose-dependent effect | concentration at 0.5 h [18]: 179 ng/mL | concentration at 0.5 h [19]: 232 ng/mL | concentration at 0.5 h [20]: 577 ng/mL | concentration at 0.5 h [21]: 36.6 ng/g | concentration at 0.5 h [22]: 105 ng/g | concentration at 0.5 h [23]: 370 ng/g | Activity [8]: Non-Toxic
